We go through 27 molecules from ChEMBL document CHEMBL4837209, “Synthesis and BK channel-opening activity of 2-amino-1,3-thiazole derivatives” (Bioorg Med Chem Lett, 2021).

Test [1] deals with Calcium-activated potassium channel subunit alpha-1 (Homo sapiens) (UniProt Q12791). Put plainly: Opening of BK channel in human AD293 cells assessed as relative fluorescence unit at 5 uM by cell-based fluorescence assay relative to control. Put shortly: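 FluxOR Tl⁺-flux assay in AD-293 cells expressing hyperactive mutant BK channels (G803D/N806K). Each fluorescence trace was normalized to its own basal level to give RFU. ΔRFU with compound at 5 μM was expressed versus the drug-free control. DMSO served as negative control and CTBIC at a fixed concentration as positive control. Values are means of at least three separate measurements.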

The target of test [2] is Calcium-activated potassium channel subunit alpha-1 (Rattus norvegicus) (UniProt Q62976). Put plainly: […] of rat BK calcium channel expressed in Xenopus laevis oocytes assessed as maximum conductance at 10 uM at -80 to 200 mV by patch clamp assay relative to control. Type of test: cell-based. Conditions: Oocyte. Put shortly: (§1)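 Rat BK α-subunit (Slo1) expressed in Xenopus laevis oocytes. Currents were recorded by gigaohm-seal patch clamp in the outside-out configuration. Macroscopic currents were evoked by voltage pulses from -80 to 200 mV, with and without compound. Student t-test was used.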

Test [3] shares this target. The test is described as follows: […] of rat BK calcium channel expressed in Xenopus laevis oocytes assessed as increase in inward current tail at 10 uM at -80 to 200 mV by patch clamp assay. Format: cell-based. Conditions: Oocyte. The gist of the method:
as §1
(In general: In patch-clamp work, channel activity is measured electrically.)

For test [4] the target is unchanged. Put plainly: […] of rat BK calcium channel expressed in Xenopus laevis oocytes assessed as G-V shift toward more negative voltage at 10 uM at -80 to 200 mV by patch clamp assay. Format: cell-based. The conditions noted are these: Oocyte. Put shortly: as §1
For test [5], the target named is Calcium-activated potassium channel subunit alpha-1 (Homo sapiens) (UniProt Q12791). Put plainly: Opening of BK channel in human AD293 cells assessed as relative fluorescence unit by cell-based fluorescence assay. Conditions: dose 1-30 µM.
For test [6] the target is unchanged. Put plainly: […] of BK calcium channel in human AD293 cells assessed as relative fluorescence unit at 1 to 30 uM in presence of 1 uM paxilline by cell-based fluorescence assay. The conditions noted are these: dose 1-30 µM. The gist of the method:
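FluxOR Tl⁺-flux fluorescence in AD-293 cells expressing G803D/N806K mutant BK channels. Compounds were tested at 1–30 μM, alone and co-applied with 1 μM paxilline to confirm the BK dependence of the signal. Signals were normalized to the basal level of each trace. Student t-test was used.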

Test [7] concerns the target Calcium-activated potassium channel subunit alpha-1 (Rattus norvegicus) (UniProt Q62976). Put plainly: […] of rat BK calcium channel expressed in Xenopus laevis oocytes assessed as V1/2 at 10 uM at -80 to 200 mV by patch clamp assay. Format: cell-based. The conditions noted are these: Oocyte. Put shortly: as §1
Test [8] shares this target. The test is described as follows: […] of rat BK calcium channel expressed in Xenopus laevis oocytes assessed as increase in outward current tail at 10 uM at -80 to 200 mV by patch clamp assay. The conditions noted are these: Oocyte. Type of test: cell-based. Put shortly: as §1

Active and inactive are the calls of the source. No cut-off for these calls is given here.

Chain of Calcium-activated potassium channel subunit alpha-1 (Homo sapiens) (Q12791 whole entry): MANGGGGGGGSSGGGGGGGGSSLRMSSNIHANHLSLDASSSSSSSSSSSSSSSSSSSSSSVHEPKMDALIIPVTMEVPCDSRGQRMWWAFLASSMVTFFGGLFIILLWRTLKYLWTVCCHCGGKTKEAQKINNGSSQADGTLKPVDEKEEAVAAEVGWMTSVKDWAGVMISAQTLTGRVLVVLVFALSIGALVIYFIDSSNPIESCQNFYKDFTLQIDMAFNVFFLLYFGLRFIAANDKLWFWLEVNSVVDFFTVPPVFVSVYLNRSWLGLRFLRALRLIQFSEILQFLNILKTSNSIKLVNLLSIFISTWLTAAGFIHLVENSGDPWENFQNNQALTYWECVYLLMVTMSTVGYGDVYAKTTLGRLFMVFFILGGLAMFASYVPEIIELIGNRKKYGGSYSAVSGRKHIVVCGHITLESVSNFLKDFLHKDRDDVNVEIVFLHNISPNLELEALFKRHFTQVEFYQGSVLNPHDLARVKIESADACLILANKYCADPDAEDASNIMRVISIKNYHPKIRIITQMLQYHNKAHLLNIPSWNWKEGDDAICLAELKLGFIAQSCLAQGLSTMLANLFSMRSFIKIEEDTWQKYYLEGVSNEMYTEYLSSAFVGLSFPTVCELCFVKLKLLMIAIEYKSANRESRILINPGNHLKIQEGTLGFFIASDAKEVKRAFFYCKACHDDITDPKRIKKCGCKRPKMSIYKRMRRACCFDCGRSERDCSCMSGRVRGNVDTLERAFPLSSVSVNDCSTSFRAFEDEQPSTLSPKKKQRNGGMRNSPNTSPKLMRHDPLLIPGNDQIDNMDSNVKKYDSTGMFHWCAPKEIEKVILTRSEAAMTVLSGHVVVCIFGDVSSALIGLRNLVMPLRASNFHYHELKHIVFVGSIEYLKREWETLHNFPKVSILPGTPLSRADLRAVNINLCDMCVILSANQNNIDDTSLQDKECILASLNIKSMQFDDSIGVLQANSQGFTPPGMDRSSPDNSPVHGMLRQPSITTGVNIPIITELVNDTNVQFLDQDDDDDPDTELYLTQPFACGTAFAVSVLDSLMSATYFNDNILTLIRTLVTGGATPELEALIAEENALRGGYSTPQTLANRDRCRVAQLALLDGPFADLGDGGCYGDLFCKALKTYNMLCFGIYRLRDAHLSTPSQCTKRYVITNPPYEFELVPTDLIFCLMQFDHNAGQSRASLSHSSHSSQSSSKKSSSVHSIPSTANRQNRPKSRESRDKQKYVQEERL
Chain of Calcium-activated potassium channel subunit alpha-1 (Rattus norvegicus) (Q62976 whole entry): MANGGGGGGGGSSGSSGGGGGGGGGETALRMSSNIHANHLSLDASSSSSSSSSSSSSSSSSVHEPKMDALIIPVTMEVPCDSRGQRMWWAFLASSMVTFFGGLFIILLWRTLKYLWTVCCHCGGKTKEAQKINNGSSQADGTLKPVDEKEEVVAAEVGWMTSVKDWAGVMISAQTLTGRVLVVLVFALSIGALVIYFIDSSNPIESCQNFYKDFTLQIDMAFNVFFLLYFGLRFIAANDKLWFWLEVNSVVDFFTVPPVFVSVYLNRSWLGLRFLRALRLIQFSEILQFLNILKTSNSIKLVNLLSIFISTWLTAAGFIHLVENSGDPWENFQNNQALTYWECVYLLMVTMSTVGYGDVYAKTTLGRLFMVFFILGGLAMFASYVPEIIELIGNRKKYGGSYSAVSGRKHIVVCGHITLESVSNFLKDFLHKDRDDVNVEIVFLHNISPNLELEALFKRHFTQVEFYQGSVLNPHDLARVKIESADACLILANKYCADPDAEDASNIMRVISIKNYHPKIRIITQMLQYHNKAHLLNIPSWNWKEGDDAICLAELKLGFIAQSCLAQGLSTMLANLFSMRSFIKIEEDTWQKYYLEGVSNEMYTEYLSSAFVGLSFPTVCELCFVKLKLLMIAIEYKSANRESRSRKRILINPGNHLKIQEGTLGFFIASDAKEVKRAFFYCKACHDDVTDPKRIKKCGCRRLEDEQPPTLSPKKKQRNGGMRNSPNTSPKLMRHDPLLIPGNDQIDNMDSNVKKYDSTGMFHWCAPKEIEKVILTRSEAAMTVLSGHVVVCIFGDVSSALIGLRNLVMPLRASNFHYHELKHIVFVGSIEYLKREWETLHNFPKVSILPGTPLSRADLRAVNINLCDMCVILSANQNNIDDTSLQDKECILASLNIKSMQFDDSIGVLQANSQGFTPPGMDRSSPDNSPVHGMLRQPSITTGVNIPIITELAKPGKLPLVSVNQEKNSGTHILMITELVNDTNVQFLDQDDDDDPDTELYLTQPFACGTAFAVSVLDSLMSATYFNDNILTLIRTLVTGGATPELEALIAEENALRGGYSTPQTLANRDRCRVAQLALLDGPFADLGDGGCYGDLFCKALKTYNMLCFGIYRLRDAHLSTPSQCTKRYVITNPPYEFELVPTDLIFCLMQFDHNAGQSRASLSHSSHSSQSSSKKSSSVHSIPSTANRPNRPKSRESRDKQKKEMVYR

On to `Nc1ncc(Cc2ccccc2C(F)(F)F)s1`, for which the RFU in test [1] was determined as 1.07.

Regarding `O=C(O)c1ccc(Cl)c2c1[nH]c1c3ccc(C(F)(F)F)cc3oc12`, the RFU in test [1] came out at 3.3. As for `Nc1ncc(Cc2cccc(C(F)(F)F)c2)s1`, the RFU in test [1] stood at 1.22. On the same count and under the same terms, as for `Nc1ncc(C(=O)c2ccc(C(F)(F)F)cc2)s1`, the figure is 1.08; as for `COc1cc(Cc2cnc(N)s2)cc(C(F)(F)F)c1`, 0.97. The same measure, in the same setting: the value for `Nc1ncc(Cc2ccncc2)s1` was 1.11; that for `COc1ccc(Cc2cnc(N)s2)cc1` was 1.02; that for `Nc1ncc(Cc2ccc(Br)cc2)s1` was 1.85. Still for that read-out and setting: as for `Nc1ncc(Cc2cccnc2)s1`, the figure is 1.08. Regarding `Cc1ccccc1Cc1cnc(N)s1`, the RFU in test [1] came to 1.37. The same measure, in the same setting: as for `N#Cc1ccc(Cc2cnc(N)s2)cc1`, the figure is 1.21. In the case of `O=C(CCl)Nc1ncc(Cc2ccc(Br)cc2)s1`, the RFU in test [1] turned out to be 0.94. Take `Nc1ncc(Cc2ccc([N+](=O)[O-])cc2)s1`: the RFU in test [1] is 0.94.

In the case of `Nc1ncc(Cc2ccc(C(F)(F)F)cc2)s1`, the fold change (FC) in test [2] was determined as 1.3. Also, the result in test [3], in test [4] and in test [8] was Active. For the same molecule, in test [1], the RFU came out at 2.1. Besides, the inhibition result in test [5] was “Dose-Dependent Effect”. In addition, the inhibition result in test [6] is “Active”. Further, the V1/2 in test [7] is 24.5 mV. `COc1cccc(Cc2cnc(N)s2)c1`: the RFU in test [1] came to 1.02.

Regarding `Nc1ncc(Cc2cccc(Br)c2)s1`, the RFU in test [1] worked out at 1.37. Regarding `Nc1ncc(Cc2ccccc2Br)s1`, the fold change (FC) in test [2] was determined as 1.4. Also, the outcome in test [3], in test [4] and in test [8] was Active. Further, in test [1], the RFU was determined as 2.67. In test [5], the inhibition result is “Dose-Dependent Effect”. For the same molecule, in test [6], the inhibition result was “Active”. Further, the V1/2 in test [7] worked out at 23.4 mV. Turning to `CC(=O)Nc1ncc(Cc2ccc(Br)cc2)s1`, the RFU in test [1] turned out to be 1.14. For the molecule `Cc1ccc(Cc2cnc(N)s2)cc1`, in test [1], the RFU was determined as 1.11. Same read-out and setting: as for `COc1ccccc1Cc1cnc(N)s1`, the figure is 0.94; as for `Nc1ncc(Cc2ccc(Cl)cc2)s1`, 1.59. The same measure, in the same setting: as for `N#Cc1cccc(Cc2cnc(N)s2)c1`, the figure is 1; as for `Cc1cccc(Cc2cnc(N)s2)c1`, 1.27. Still for that read-out and setting: as for `N#Cc1ccccc1Cc1cnc(N)s1`, the figure is 1.06; as for `Nc1ncc(Cc2cccc(Cl)c2)s1`, 1.51.

In the case of `Nc1ncc(Cc2ccccc2Cl)s1`, the RFU in test [1] was 1.13. Regarding `Nc1ncc(C(=O)c2ccc(Br)cc2)s1`, the RFU in test [1] was 0.94.
